Laboratory results published in ChEMBL document CHEMBL3102751, “Cholinesterase inhibitory activity versus aromatic core multiplicity: a facile green synthesis and molecular docking study of novel piperidone embedded thiazolopyrimidines” (Bioorg Med Chem, 2014).

Assays:
[1] = target: Acetylcholinesterase (Electrophorus electricus, UniProt O42275); test: Inhibition of Electrophorus electricus acetylcholinesterase using acetylthiocholine iodide as substrate preincubated for 15 mins followed by substrate addition measured for 30 mins by Ellman's method
Sequence of Acetylcholinesterase (O42275 whole entry): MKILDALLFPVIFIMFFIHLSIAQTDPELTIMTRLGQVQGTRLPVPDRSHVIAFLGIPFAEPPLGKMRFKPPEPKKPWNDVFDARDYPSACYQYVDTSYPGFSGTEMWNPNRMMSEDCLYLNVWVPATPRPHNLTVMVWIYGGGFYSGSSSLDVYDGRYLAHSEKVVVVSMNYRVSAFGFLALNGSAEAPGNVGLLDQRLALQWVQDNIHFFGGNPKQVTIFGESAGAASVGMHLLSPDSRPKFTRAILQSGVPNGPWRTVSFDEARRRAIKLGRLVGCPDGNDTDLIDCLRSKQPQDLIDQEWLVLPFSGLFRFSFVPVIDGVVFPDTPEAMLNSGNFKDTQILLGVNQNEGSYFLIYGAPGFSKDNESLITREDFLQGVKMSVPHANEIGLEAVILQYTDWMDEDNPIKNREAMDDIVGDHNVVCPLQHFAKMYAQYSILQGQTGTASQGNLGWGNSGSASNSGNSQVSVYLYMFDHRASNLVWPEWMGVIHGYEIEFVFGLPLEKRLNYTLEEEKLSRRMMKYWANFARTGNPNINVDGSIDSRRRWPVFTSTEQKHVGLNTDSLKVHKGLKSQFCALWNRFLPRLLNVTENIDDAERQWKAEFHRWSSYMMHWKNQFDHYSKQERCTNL

[2] = target: Cholinesterase (Equus caballus, UniProt P81908); test: Inhibition of equine serum butyrylcholinesterase using S-butyrylthiocholine chloride as substrate preincubated for 15 mins followed by substrate addition measured for 30 mins by Ellman's method
Sequence of Cholinesterase (P81908 whole entry): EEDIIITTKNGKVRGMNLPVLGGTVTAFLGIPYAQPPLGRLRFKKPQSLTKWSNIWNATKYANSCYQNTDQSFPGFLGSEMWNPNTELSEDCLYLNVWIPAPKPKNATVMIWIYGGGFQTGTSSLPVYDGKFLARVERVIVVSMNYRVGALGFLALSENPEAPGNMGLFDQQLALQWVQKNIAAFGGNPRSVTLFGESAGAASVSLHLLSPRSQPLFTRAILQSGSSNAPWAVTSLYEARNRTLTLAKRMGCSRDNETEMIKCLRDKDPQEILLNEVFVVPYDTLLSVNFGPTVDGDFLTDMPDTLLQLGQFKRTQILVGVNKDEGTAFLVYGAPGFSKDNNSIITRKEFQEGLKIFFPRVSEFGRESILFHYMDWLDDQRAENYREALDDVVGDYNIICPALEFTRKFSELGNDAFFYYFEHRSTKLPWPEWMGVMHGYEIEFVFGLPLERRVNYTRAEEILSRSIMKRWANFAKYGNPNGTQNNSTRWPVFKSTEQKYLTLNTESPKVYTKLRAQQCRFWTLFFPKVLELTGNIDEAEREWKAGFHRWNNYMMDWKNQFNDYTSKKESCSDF
Procedure, shortened: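 Modified Ellman assay in 0.1 M sodium phosphate buffer, pH 8. Samples were prepared in DMSO, with 1% DMSO in the final mix. Equine serum BChE was incubated with sample for 15 min at 25 °C. 10 mM DTNB stock was then added, followed by 14 mM S-butyrylthiocholine chloride stock. Absorbance at 412 nm was read for 30 min, and % inhibition was calculated relative to control.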

[3] = Selectivity ratio of IC50 for equine serum butyrylcholinesterase to IC50 for Electrophorus electricus acetylcholinesterase
[4] = Selectivity ratio of IC50 for Electrophorus electricus acetylcholinesterase to IC50 for equine serum butyrylcholinesterase

SMILES | IC50 [1] [µM] | IC50 [2] [µM] | Ratio IC50 [3] | Ratio IC50 [4]
Fc1ccc(/C=C2\CNCC3C2NC(=S)NC3c2ccc(F)cc2)cc1 (stereo not drawn) | 37.2 | 28.8 | – | –
Clc1ccc(C2=CSC3=NC4=C(CNC/C4=C\c4ccccc4Cl)C(c4ccccc4Cl)N23)cc1 (stereo not drawn) | 5.2 | 7.65 | 1.47 | 0.68
Fc1ccc(C2=CSC3=NC4=C(CNC/C4=C\c4ccc(Cl)cc4)C(c4ccc(Cl)cc4)N23)cc1 (stereo not drawn) | 5.73 | 15.8 | 2.75 | 0.36
COc1ccccc1/C=C1\CNCC2=C1N=C1SC=C(c3ccc(F)cc3)N1C2c1ccccc1OC (stereo not drawn) | 5.5 | 8.75 | 1.59 | 0.63
S=C1NC2/C(=C/c3ccccc3Cl)CNCC2C(c2ccccc2Cl)N1 (stereo not drawn) | 32.3 | 2.91 | – | –
Clc1ccccc1/C=C1\CNCC2=C1N=C1SC=C(c3ccccc3)N1C2c1ccccc1Cl (stereo not drawn) | 2.05 | 2.68 | 1.3 | 0.77
Fc1ccc(/C=C2\CNCC3=C2N=C2SC=C(c4ccccc4)N2C3c2ccc(F)cc2)cc1 (stereo not drawn) | 4.04 | 3.95 | 0.98 | 1.02
Cc1ccc(/C=C2\CNCC3=C2N=C2SC=C(c4ccc(F)cc4)N2C3c2ccc(C)cc2)cc1 (stereo not drawn) | 6.47 | 4.91 | 0.76 | 1.32
COc1ccccc1/C=C1\CNCC2C1NC(=S)NC2c1ccccc1OC (stereo not drawn) | 0.8 | 1.18 | – | –
Cc1ccc(/C=C2\CNCC3=C2N=C2SC=C(c4ccccc4)N2C3c2ccc(C)cc2)cc1 (stereo not drawn) | 0.53 | 1.71 | 3.21 | 0.31
C1=C(c2ccccc2)N2C(=NC3=C(CNC/C3=C\c3ccccc3)C2c2ccccc2)S1 (stereo not drawn) | 1.47 | 1.74 | 1.19 | 0.84
Cc1ccc(/C=C2\CNCC3C2NC(=S)NC3c2ccc(C)cc2)cc1 (stereo not drawn) | 37.5 | 6.27 | – | –
Clc1ccc(/C=C2\CNCC3=C2N=C2SC=C(c4ccccc4)N2C3c2ccc(Cl)cc2)cc1 (stereo not drawn) | 1.62 | 2.18 | 1.35 | 0.74
COc1ccc(C2=CSC3=NC4=C(CNC/C4=C\c4ccccc4)C(c4ccccc4)N23)cc1 (stereo not drawn) | 15.9 | 10.4 | 0.65 | 1.52
Clc1ccc(/C=C2\CNCC3=C2N=C2SC=C(c4ccc(Cl)cc4)N2C3c2ccc(Cl)cc2)cc1 (stereo not drawn) | 5.37 | 27.4 | 5.11 | 0.2
COc1ccc(C2=CSC3=NC4=C(CNC/C4=C\c4ccccc4Cl)C(c4ccccc4Cl)N23)cc1 (stereo not drawn) | 7.97 | 12.6 | 1.58 | 0.63
Fc1ccc(/C=C2\CNCC3=C2N=C2SC=C(c4ccc(F)cc4)N2C3c2ccc(F)cc2)cc1 (stereo not drawn) | 13.2 | 15.8 | 1.2 | 0.83
Fc1ccc(/C=C2\CNCC3=C2N=C2SC=C(c4ccc(Cl)cc4)N2C3c2ccc(F)cc2)cc1 (stereo not drawn) | 10.3 | 22.2 | 2.16 | 0.46
COc1ccc(C2=CSC3=NC4=C(CNC/C4=C\c4ccc(C)cc4)C(c4ccc(C)cc4)N23)cc1 (stereo not drawn) | 10.4 | 10.5 | 1.01 | 0.99
S=C1NC2/C(=C/c3ccc(Cl)cc3)CNCC2C(c2ccc(Cl)cc2)N1 (stereo not drawn) | 2.25 | 6.26 | – | –
Fc1ccc(C2=CSC3=NC4=C(CNC/C4=C\c4ccccc4Cl)C(c4ccccc4Cl)N23)cc1 (stereo not drawn) | 6.03 | 4.63 | 1.3 | 0.76
Fc1ccc(C2=CSC3=NC4=C(CNC/C4=C\c4ccccc4)C(c4ccccc4)N23)cc1 (stereo not drawn) | 20.3 | 7.91 | 0.39 | 2.57
COc1ccccc1/C=C1\CNCC2=C1N=C1SC=C(c3ccccc3)N1C2c1ccccc1OC (stereo not drawn) | 4.23 | 4.1 | 0.97 | 1.03
COc1ccc(C2=CSC3=NC4=C(CNC/C4=C\c4ccccc4OC)C(c4ccccc4OC)N23)cc1 (stereo not drawn) | 12 | 18.6 | 1.55 | 0.64
Clc1ccc(C2=CSC3=NC4=C(CNC/C4=C\c4ccccc4)C(c4ccccc4)N23)cc1 (stereo not drawn) | 23.9 | 44.3 | 1.86 | 0.54
S=C1NC2/C(=C/c3ccccc3)CNCC2C(c2ccccc2)N1 (stereo not drawn) | 19.3 | 3.78 | – | –
COc1ccc(C2=CSC3=NC4=C(CNC/C4=C\c4ccc(F)cc4)C(c4ccc(F)cc4)N23)cc1 (stereo not drawn) | 22.4 | 26.5 | 1.18 | 0.84
COc1ccccc1/C=C1\CNCC2=C1N=C1SC=C(c3ccc(Cl)cc3)N1C2c1ccccc1OC (stereo not drawn) | 5.08 | 29.3 | 5.76 | 0.17
COc1ccc(C2=CSC3=NC4=C(CNC/C4=C\c4ccc(Cl)cc4)C(c4ccc(Cl)cc4)N23)cc1 (stereo not drawn) | 8.44 | 12.8 | 1.52 | 0.66
Cc1ccc(/C=C2\CNCC3=C2N=C2SC=C(c4ccc(Cl)cc4)N2C3c2ccc(C)cc2)cc1 (stereo not drawn) | 21.7 | 32.6 | 1.5 | 0.67
